How the values were obtained:
[1] = target: Kappa-type opioid receptor (Mus musculus) (UniProt P33534); experiment: Dose ratio due to Antagonist Effect at a concentration of 100 nM by ethylketazocine, Opioid receptor kappa 1 in mouse vas deferens.; assay type: functional
How it was run: (§1)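 Isolated guinea pig ileum myenteric plexus–longitudinal muscle and mouse vas deferens. Agonists were normorphine (μ) and ethylketazocine (κ) in both tissues, and (D-Ala2,D-Leu5)enkephalin (δ) in vas deferens. The shift in IC50 is given as dose ratio, mean ± SEM of three to five separate experiments.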

[2] = target: Delta-type opioid receptor (Mus musculus) (UniProt P32300); experiment: Dose ratio due to Antagonist Effect at a concentration of 1000 nM by (D-Ala2, D-Leu5)enkephalin, Opioid receptor delta 1 in mouse vas deferens.; assay type: functional
Delta-type opioid receptor (Mus musculus), sequence (P32300 whole entry): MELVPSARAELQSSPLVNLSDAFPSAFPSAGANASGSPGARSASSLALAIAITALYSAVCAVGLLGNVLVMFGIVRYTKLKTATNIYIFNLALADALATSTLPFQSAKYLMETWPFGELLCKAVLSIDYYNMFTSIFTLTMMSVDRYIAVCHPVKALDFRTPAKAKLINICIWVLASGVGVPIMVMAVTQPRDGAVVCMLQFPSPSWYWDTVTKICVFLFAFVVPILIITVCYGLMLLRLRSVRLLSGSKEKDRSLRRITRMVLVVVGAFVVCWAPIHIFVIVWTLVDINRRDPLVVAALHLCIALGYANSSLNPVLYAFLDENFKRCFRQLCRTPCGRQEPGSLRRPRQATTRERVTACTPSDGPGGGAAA
How it was run: as §1, with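 “vas deferens. […] The shift” for “vas deferens. The shift”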

[3] = target: Mu-type opioid receptor (Cavia porcellus, UniProt P97266); experiment: Inhibitory binding constant in guinea pig brain homogenate was reported at mu site at a temperature 25 degree Centigrade labeled with [3H](D-Ala2-MePhe4,Gly-ol5)enkephalin(1 nM); assay type: tissue-based
Mu-type opioid receptor, sequence (P97266 whole entry): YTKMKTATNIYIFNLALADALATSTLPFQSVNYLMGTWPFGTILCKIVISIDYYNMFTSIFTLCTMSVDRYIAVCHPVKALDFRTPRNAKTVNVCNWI

[4] = target: Kappa-type opioid receptor (Cavia porcellus, UniProt P41144); experiment: (§2) Inhibitory binding constant in guinea pig brain homogenate was reported at Opioid receptor kappa 1 at temperature 25 degree Celsius labeled with (-)-[3H]immazocine (0.1 nM).; assay type: tissue-based
Kappa-type opioid receptor, sequence (P41144 whole entry): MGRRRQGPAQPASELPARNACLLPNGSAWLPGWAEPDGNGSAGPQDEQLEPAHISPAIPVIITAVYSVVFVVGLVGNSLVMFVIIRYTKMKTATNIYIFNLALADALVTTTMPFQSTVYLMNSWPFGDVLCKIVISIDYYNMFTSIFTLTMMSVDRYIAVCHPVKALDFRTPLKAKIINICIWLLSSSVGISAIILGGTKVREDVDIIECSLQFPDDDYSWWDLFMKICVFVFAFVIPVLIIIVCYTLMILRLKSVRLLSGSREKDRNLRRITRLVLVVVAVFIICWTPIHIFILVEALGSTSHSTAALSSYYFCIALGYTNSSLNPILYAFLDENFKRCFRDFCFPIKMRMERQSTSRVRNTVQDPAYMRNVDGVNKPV

[5] = target: Kappa-type opioid receptor (Cavia porcellus) (UniProt P41144); experiment: Dose ratio due to Antagonist Effect at a concentration of 100 nM by ethylketazocine, Opioid receptor kappa 1 in the guinea pig ileum longitudinal muscle myenteric plexus.; assay type: functional, tissue-based; how it was run: as §1
Kappa-type opioid receptor (Cavia porcellus), sequence (P41144 whole entry): as above

[6] = target: Mu-type opioid receptor (Mus musculus) (UniProt P42866); experiment: Dose ratio due to Antagonist Effect at a concentration of 100 nM by normorphine, Opioid receptor mu 1 in mouse vas deferens.; assay type: functional; how it was run: as §1
Mu-type opioid receptor (Mus musculus), sequence (P42866 whole entry): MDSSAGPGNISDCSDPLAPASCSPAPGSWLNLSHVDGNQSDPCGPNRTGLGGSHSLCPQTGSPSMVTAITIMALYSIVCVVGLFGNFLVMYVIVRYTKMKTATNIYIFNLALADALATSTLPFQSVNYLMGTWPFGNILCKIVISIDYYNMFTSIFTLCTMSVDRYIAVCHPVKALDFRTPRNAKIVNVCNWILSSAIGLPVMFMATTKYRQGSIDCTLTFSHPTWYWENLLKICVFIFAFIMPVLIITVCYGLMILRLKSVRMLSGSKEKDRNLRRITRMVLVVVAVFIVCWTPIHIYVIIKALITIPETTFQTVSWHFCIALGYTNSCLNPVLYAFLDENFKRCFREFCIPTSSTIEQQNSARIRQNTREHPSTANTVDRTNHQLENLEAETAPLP

[7] = target: Mu-type opioid receptor (Cavia porcellus) (UniProt P97266); experiment: Dose ratio due to Antagonist Effect at a concentration of 100 nM by normorphine, Opioid receptor mu 1 in the guinea pig ileum longitudinal muscle myenteric plexus.; assay type: functional, tissue-based; how it was run: as §1
Mu-type opioid receptor (Cavia porcellus), sequence (P97266 whole entry): as the sequence (P97266 whole entry) above

[8] = organism: Cavia porcellus; experiment: Agonist activity in the guinea pig ileum longitudinal muscle myenteric plexus.; assay type: functional
How it was run: (§3)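 Isolated guinea pig ileum myenteric plexus–longitudinal muscle or mouse vas deferens preparations, run at 25 °C, testing opioid agonist potency.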

[9] = organism: Mus musculus; experiment: Agonist activity in the mouse vas deferens.; assay type: functional; how it was run: as §3
[10] = target: Kappa-type opioid receptor (Cavia porcellus) (UniProt P41144); experiment: as §2; assay type: tissue-based
[11] = target: Mu-type opioid receptor (Cavia porcellus) (UniProt P97266); experiment: Inhibitory binding constant in guinea pig brain homogenate was reported at mu site at a temperature 25 degree Celsius labeled with [3H](D-Ala2-MePhe4,Gly-ol5)enkephalin(1nM); assay type: tissue-based

Kappa-type opioid receptor (Mus musculus), sequence (P33534 whole entry): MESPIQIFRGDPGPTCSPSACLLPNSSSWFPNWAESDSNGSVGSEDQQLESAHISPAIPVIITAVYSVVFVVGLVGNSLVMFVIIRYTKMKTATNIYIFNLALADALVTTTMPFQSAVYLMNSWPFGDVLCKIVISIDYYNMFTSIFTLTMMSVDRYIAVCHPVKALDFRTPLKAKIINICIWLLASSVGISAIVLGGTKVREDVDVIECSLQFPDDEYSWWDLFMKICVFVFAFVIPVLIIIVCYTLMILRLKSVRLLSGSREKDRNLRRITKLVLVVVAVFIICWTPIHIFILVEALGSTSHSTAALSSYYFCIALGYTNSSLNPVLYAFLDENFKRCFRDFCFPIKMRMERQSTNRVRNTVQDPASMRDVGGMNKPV

Row | SMILES | Dose ratio [1] | Dose ratio [2] | Ki [3] [nM] | Ki [4] [nM] | Dose ratio [5] | Dose ratio [6] | Dose ratio [7] | IC50 [8] [nM] | IC50 [9] [nM] | inhibition [10] [%] | inhibition [11] [%]
1 | O=C1c2ccc(O)c3c2C24CCN(CC5CC5)C1[C@]2(O)CCC(=O)[C@@H]4O3 (stereo partly drawn) [KETONALTREXONE] | 0.93 | 0.71 | 31.1 | 102 | 1.58 | 0.57 | 1.84 |  |  |  | 
2 | CN1CCC23c4c5ccc(O)c4O[C@H]2C(=O)CC[C@@]3(O)C1C5=O (stereo partly drawn) [KETOXYMORPHONE] |  |  |  |  |  |  |  | > 1000 | > 1000 | 17 | 19
3 | CN1CC[C@]23c4c5ccc(O)c4O[C@H]2C(=O)CC[C@@]3(O)[C@H]1C5 [OXYMORPHONE] |  |  |  |  |  |  |  | 24 | 77 |  | 

Reference: ChEMBL document CHEMBL1122908, “10-Ketonaltrexone and 10-ketooxymorphone” (J Med Chem, 1985)
